Values joined by “and” are separate entries in the source; they are usually repeats but may differ in a detail not shown here. Equal entries are not always repeated.
How the values were obtained:
EphA2 [1] = target: T1, EphA2 (Homo sapiens, UniProt P29317); assay: Ephrin-A1 Fc-induced EphA2 tyrosine phosphorylation in PC3 cells; assay type: cell-based; conditions: read-out: IC50, EphA2 tyrosine phosphorylation, 0.25 μg/mL ephrin-A1 Fc, ELISA
Method in brief: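 PC3 cells were serum-starved 1 h, given test compound (final DMSO ≤0.4%) for 15 min, then ephrin-A1 Fc for 20 min with compound still present. Lysis was in modified RIPA with NaF and pervanadate. Lysates were split for phospho and total EphA2 ELISA: anti-EphA2 extracellular capture, anti-phosphotyrosine or anti-cytoplasmic EphA2 detection, ABTS read at A405. IC50 was fitted to values normalized to ephrin-only cells.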

EphB2 = assay: ELISA, ephrin-B2 AP binding to immobilized EphB2 Fc; conditions: concentrations up to 200 μM
Method in brief: (§1)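 Eph receptor Fc fusions were immobilized at 1 μg/ml in TBST on protein A-coated wells. Diluted ephrin AP fusion supernatant from transiently transfected HEK293 cells was added for 2 h with or without test compound; for IC50 it was at approximately 0.01 nM. Bound AP was read with p-nitrophenylphosphate, minus Fc-only background. IC50 came from a variable-slope log(inhibitor)–response fit, bottom constrained to 0.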

EphA2 [2] = target: T1, EphA2; assay: Ephrin-A1 Fc-induced EphA2 phosphorylation in HUVECs; assay type: cell-based; conditions: at 50 μM
Method in brief: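 HUVECs were serum-starved 1–2 h and preincubated 15 min with 50 μM test compound (DMSO ≤0.4% final). They were then stimulated 20 min with 0.25 μg/mL ephrin-A1 Fc plus 1.5 μg/mL ephrin-B2 Fc (preclustered with 3-fold anti-Fc), or Fc, with compound present. Lysates were made in modified RIPA with NaF and pervanadate. EphA2 (1 μg antibody) and EphB4 (20 μg antibody) immunoprecipitates were immunoblotted for phosphotyrosine; lysates were probed for receptors and β-actin.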

EphB4 = target: T2, EphB4 (Mus musculus, UniProt P54761); assay: Ephrin-B2 Fc-induced EphB4 tyrosine phosphorylation in B16 melanoma cells; assay type: cell-based; conditions: relative to EphA2 and EphA4
T2 sequence (P54761 16-987): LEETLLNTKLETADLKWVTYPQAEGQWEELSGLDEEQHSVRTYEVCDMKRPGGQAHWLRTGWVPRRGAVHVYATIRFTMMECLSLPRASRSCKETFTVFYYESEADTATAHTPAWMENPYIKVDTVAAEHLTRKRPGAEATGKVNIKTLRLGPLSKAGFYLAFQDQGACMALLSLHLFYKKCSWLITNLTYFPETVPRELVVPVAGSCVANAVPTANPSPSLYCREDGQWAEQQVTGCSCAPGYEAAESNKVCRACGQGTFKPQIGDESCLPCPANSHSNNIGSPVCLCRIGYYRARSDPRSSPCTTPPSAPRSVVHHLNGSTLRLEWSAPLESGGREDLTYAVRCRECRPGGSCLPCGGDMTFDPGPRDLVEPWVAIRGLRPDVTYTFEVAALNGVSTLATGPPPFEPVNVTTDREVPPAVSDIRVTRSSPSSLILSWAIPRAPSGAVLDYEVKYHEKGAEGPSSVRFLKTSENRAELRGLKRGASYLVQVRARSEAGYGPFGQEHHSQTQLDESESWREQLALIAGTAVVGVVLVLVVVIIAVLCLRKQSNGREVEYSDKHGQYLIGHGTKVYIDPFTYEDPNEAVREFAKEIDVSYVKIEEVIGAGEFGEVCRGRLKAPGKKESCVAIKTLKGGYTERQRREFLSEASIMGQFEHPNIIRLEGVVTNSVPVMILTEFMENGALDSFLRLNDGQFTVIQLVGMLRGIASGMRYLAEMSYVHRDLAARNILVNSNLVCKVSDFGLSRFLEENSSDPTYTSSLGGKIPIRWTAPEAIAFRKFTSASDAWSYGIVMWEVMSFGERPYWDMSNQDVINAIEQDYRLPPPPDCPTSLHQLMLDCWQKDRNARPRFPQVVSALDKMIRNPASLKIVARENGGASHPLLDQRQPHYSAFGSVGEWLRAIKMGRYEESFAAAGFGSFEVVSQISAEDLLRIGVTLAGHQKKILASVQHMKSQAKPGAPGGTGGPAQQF
Method in brief: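 Cells were serum-starved 1–2 h and pretreated 15 min with test compound (DMSO ≤0.4% final). They were then stimulated 20 min with compound present: COS cells with 0.8 μg/mL ephrin-B2 Fc, and B16 melanoma cells with 1.5 μg/mL anti-Fc-preclustered ephrin-B2 Fc, or Fc control. Lysates were made in modified RIPA. EphB2 (COS; 7 μg antibody) or EphB4 (B16; 20 μg antibody) was immunoprecipitated, probed for phosphotyrosine, then reprobed for the receptor.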

[3] = tested on: EphA4 ephrin-binding domain mutants; assay: Wild-type and mutant EphA4 AP binding to immobilized ephrin-A5 Fc; parameters: species or system human; conditions: EphA4 AP mutants vs wild-type
Method in brief: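 Wild-type and point-mutant human EphA4 ephrin-binding domains fused to alkaline phosphatase were added at 0.01 nM final to wells precoated with protein A and ephrin-A5 Fc, with or without test compound. Bound AP was read with p-nitrophenylphosphate. IC50 values from 2–3 separate experiments were compared with wild-type by one-way ANOVA and Dunnett's post-hoc test.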

HUVECs = assay: Capillary-like tube formation assay, HUVECs on Matrigel; assay type: cell-based, human; conditions: 18 hours
Method in brief: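 HUVECs (2.3 × 10⁴) were seeded on Matrigel-precoated wells in complete HUVEC medium containing test compound or DMSO control and grown for 18 h. Polygons were counted from phase-contrast images, 2–4 pictures from each of 3–6 wells. Counts were compared with DMSO-only wells by one-way ANOVA with Dunnett's post-hoc test.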

EphA4 = EphA4 (Mus musculus, UniProt Q03137); assay: Ephrin-A5 Fc-induced EphA4 tyrosine phosphorylation in HT22 cells; assay type: cell-based; conditions: read-out: IC50, EphA4 tyrosine phosphorylation, 0.5 μg/mL ephrin-A5 Fc, ELISA
Sequence of EphA4 (Q03137 20-986): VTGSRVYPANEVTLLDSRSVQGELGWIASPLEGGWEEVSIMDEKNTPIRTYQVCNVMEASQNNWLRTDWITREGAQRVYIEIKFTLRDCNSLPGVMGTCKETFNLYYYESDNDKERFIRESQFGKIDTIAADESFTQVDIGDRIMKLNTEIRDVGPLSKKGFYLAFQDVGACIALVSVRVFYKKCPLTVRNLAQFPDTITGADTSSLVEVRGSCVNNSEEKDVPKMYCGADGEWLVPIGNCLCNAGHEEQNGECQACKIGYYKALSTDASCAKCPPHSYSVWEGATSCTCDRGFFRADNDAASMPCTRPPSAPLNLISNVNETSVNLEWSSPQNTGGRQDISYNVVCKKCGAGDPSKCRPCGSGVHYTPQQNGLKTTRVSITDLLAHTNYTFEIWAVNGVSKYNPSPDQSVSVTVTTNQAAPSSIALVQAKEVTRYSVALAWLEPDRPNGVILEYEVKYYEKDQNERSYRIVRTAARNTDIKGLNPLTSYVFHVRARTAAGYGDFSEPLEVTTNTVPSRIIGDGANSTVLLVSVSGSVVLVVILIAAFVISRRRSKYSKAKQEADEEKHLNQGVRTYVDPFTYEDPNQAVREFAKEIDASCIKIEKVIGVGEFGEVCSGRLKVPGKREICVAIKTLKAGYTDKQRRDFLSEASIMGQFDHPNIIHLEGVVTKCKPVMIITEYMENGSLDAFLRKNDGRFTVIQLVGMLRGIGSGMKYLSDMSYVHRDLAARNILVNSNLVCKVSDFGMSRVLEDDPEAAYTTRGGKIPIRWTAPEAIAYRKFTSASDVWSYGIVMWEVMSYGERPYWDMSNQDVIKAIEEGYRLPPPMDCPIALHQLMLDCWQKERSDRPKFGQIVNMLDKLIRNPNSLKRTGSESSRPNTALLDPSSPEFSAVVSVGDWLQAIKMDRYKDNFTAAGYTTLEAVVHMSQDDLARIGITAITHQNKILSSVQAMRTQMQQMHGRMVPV
Method in brief: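 HT22 cells at ~70% confluency were serum-starved 1 h, given test compound (final DMSO ≤0.4%) for 15 min, then ephrin-A5 Fc for 20 min with compound still present. After modified RIPA lysis, phospho and total EphA4 were read by capture ELISA (anti-phosphotyrosine 1:500; cytoplasmic anti-EphA4 1:1,000), with ABTS at A405. Values were normalized to ephrin-only cells; IC50 came from 3–9 measurements.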

EphB1 = assay: ELISA, ephrin-B2 AP binding to immobilized EphB1 Fc; conditions: concentrations up to 200 μM
Method in brief: as §1

EphA7 = assay: ELISA, ephrin-A5 AP binding to immobilized EphA7 Fc

T1 sequence (P29317 24-976): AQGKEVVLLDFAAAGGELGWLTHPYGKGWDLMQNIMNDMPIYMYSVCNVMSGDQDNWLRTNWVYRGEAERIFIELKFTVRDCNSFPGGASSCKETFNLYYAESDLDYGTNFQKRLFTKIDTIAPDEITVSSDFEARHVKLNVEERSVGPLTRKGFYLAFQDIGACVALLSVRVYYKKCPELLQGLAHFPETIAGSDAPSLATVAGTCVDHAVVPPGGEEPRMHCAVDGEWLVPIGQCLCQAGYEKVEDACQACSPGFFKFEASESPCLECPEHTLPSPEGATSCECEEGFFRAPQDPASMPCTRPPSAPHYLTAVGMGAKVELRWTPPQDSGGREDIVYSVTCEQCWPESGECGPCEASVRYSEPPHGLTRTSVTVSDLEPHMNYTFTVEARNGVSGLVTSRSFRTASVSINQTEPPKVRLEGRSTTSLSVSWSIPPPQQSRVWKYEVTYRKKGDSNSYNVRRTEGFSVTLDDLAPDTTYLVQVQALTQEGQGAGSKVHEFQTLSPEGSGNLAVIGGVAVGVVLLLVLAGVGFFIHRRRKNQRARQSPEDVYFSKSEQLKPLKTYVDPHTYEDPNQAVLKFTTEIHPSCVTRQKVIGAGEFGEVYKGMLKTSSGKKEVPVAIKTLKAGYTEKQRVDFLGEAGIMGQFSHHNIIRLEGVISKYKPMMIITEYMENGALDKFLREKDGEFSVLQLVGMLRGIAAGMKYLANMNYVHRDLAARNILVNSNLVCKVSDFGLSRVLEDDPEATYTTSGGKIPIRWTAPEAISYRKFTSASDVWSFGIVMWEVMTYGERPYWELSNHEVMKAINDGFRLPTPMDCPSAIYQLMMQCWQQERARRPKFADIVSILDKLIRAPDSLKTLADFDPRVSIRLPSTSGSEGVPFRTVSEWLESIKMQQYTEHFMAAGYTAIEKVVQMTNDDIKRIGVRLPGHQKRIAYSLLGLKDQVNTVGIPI

Question: Which IC50 (EphA2 [1]) does the source give for `O=C(Oc1cc(O)cc2c1C[C@@H](OC(=O)c1cc(O)c(O)c(O)c1)[C@@H](c1cc(O)c(O)c(O)c1)O2)c1cc(O)c(O)c(O)c1` [epigallocatechin-3,5-digallate] here?
Answer: 90 µM and ~90 µM

Question: And the “inhibition of EphB2-ephrin interaction” value (EphB2)?
Answer: does not target

Question: What about the “inhibition of EphB2-ephrin interaction” value (EphB2; listed as Epigallocatechin-3,5-digallate) of the same compound?
Answer: no inhibition

Question: What about the “EphA2 phosphorylation in HUVECs” value (EphA2 [2]) of the same compound?
Answer: strongly inhibits

Question: What about the “inhibition of EphB4 phosphorylation” value (EphB4) of the same compound?
Answer: at higher concentrations

Question: And the “effect of other EphA4 mutations, such as D123A, on inhibitory activity” value [3]?
Answer: did not detectably affect

Question: And the capillary-like tube formation (HUVECs; 20 μM to 200 μM)?
Answer: dose-dependent inhibitory effect

Question: What about the capillary-like tube formation (HUVECs; at 50 μM) of the same compound?
Answer: inhibit

Question: And the IC50 (EphA4)?
Answer: 190 µM and ~190 µM

Question: What about the “inhibition of EphB1-ephrin interaction” value (EphB1) of the same compound?
Answer: no inhibition

Question: What about the “inhibition of ephrin binding to EphA7” value (EphA7) of the same compound?
Answer: detectably inhibited, but with lower potency
